# Most compounds without a hit are left out; they make up all but 1.9% or so of the library.
# CHRM4 antagonist: blocks acetylcholine activation of human M4 receptor; CHO-hM4 cells, ACh EC80, Fluo-8 calcium fluorescence; 360,000 compounds, 0.73% hits; AID 624125; P08173; inhibition, % at 3 µM;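 active = inhibition above its plate's cutoff, the mean inhibition of sample wells plus 3 SD, cut at about 27% in these data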;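 also: 0% = acetylcholine EC80 with DMSO and 100% = DMSO without agonist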
# CHRM5 PAM: CHRM5 positive allosteric modulation; P08912; CHO-K1 hM5, Fluo-8 calcium, ACh EC20 PAM; 0% = ACh EC20, 100% = ACh EC100; activation, % at 3 µM; 360,000 compounds, 0.3% hits; AID 624038;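 active = activation above the run cutoff, the mean activation of all test compounds plus 3 SD, cut at about 18% in these data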
# Target sequence (P08912 whole entry, looked up): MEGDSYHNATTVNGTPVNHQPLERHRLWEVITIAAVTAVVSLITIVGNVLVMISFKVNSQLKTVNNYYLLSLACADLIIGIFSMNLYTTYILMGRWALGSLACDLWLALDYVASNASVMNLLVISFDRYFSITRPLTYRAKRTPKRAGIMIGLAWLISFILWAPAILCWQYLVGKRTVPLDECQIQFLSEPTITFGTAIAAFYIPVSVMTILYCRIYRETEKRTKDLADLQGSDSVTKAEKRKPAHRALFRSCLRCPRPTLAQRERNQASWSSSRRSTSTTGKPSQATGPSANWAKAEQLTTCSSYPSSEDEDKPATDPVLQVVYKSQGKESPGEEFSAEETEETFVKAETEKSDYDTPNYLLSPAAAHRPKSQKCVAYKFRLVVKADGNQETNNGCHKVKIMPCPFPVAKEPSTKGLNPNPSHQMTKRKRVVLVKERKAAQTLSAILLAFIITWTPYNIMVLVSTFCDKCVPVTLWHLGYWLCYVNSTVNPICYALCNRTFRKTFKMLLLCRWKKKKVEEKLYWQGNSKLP
#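 System: CHO-K1 cell line with stable human muscarinic M5 receptor expression | Also added: EC20 acetylcholine as agonist stimulus | Compound: One concentration, 3 µM final (nominal) | Timing: Fluo-8 loading 80 min at 37 °C plus 30 min room temperature | Measured by: Fluo-8 calcium dye fluorescence, kinetic read | Read-out basis: % activation, ACh-normalized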
# CHRM4 PAM: potentiates acetylcholine response at human M4 receptor; CHO-K1 hM4/Gqi5, Fluo-8 calcium fluorescence, ACh EC20; 0% = ACh EC20, 100% = maximal ACh; 360,000 compounds, 0.4% hits; AID 624126; activation, % at 3 µM;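 active = activation above its plate's cutoff, the mean activation of sample wells plus 3 SD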
# M5 antag: blocks acetylcholine activation of human M5 receptor | CHO-hM5 cells, Fluo-8 calcium fluorescence, ACh EC80 | P08912 | AID 624040 | inhibition, % at 3 µM | 360,000 compounds, 0.59% hits;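 active = inhibition above a per-plate cutoff, the mean of that plate's test compounds plus 3 SD, cut at about 27% in these data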;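 also: 0% = acetylcholine EC80 with DMSO and 100% = DMSO without agonist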
# CHRM5 agonist: agonists of human muscarinic M5 receptor (CHRM5). P08912. 360,000 compounds, 0.19% hits. activation, % at 3 µM. CHO-K1 hM5 cells, Fluo-8 calcium fluorescence; 0% DMSO wells, 100% maximal acetylcholine response. AID 624037;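 active = activation above the run's mean over test compounds plus 3 SD, cut at about 23% in these data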;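 also: signal is peak over basal fluorescence ratio across the kinetic read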
# M4 ag: agonists of human muscarinic M4 receptor (CHRM4); P08173; CHO-K1 hM4/Gqi5, Fluo-8 calcium fluorescence; vehicle 0%, full acetylcholine response 100%; activation, % at 3 µM; 360,000 compounds, 0.14% hits; AID 624127;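 active = activation above the run mean over all test wells plus 3 SD, cut at about 32% in these data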;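 also: peak over basal fluorescence ratio per well then scaled between controls; 0% = DMSO wells and 100% = acetylcholine at EC100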
# Numbers without * were called inactive.
SMILES,CHRM4 antagonist,CHRM5 PAM,CHRM4 PAM,M5 antag,CHRM5 agonist,M4 ag
O=C(O)c1ccccc1C=NN1CCCCCC1,-7,-3,2,-2,-7,10
CCN(CC)CCNC(=O)c1ccc(NC(=O)c2cn(-c3ccccc3)nc2-c2cccs2)cc1,10,-18,-17,16,-10,7
Cc1ccc(Nc2nc(N)nc(COC(=O)c3ccc(Br)o3)n2)cc1,-2,6,-1,-6,-2,0
NS(=O)(=O)c1ccc(CCNC(=O)CCCCCn2c(=S)[nH]c3ccc(Br)cc3c2=O)cc1,21,-25,-14,27*,2,17
COc1ccccc1N(C(=O)CNC(=O)c1ccco1)C(C(=O)NC1CCCCC1)c1ccncc1 (centres undefined),12,-6,-13,19,-3,-1
CCCCCCCCOc1ccc(C(=O)O)cc1,2,6,22*,4,1,2
COc1ccc(OC)c(-c2csc(NC(=O)COC(=O)c3ccc(NC(=O)CC#N)cc3)n2)c1,6,-9,-1,-3,8,5
CCOC(=O)[C@]12CCCC=C1N(Cc1ccco1)C(=O)[C@H](CC(=O)N1CCN(C(=O)c3ccco3)CC1)C2,-3,5,24*,-3,6,-2
Oc1ccc(F)c(CN2CCN(c3ncc(Cc4ccccc4)cn3)CC2)c1,1,-6,2,8,1,17
COc1ccc(CNC(=O)CN2CCN(S(=O)(=O)c3cccs3)CC2)cc1OC,-14,1,1,11,-3,3
Cc1oc2c(CN3CCCC3)c(O)ccc2c(=O)c1-c1ccccc1,14,-4,-19,8,-1,0
CCOc1ccc(NS(=O)(=O)c2ccc(C(=O)N3CCCC(C)C3)cc2)cc1 (centres undefined),0,-22,-7,14,36*,36*
Cc1ccc(OC(=O)N(C)C[C@H]2OCc3cn(nn3)CCCC(=O)N([C@H](C)CO)C[C@@H]2C)cc1,-6,-1,6,0,1,1
CNC(=S)N1CCN(c2cccc(OC)c2)CC1,33*,7,17,-1,-1,2
C=CC[C@@H](CC(=O)N(CCO)Cc1ccccc1)C(=O)NC[C@@H](OC(=O)[C@@H](CC=C)Cc1ccc(F)cc1)c1ccccc1,22,-21,-9,16,-1,14
CS(=O)(=O)N1CCC(C(=O)c2cccc(Cl)c2)CC1,9,-3,-8,3,0,1
Cc1nccn1-c1c2c(c(C#N)c3nc4ccccc4n13)CCCC2,-4,4,6,4,-1,1
Cc1ccccc1CS(=O)(=O)c1nnc([C@H](Cc2ccccc2)NC(=O)OC(C)(C)C)o1,79*,5,-14,10,4,5
CC(=O)Nc1ccc(CN2CCN(C3CCCCC3)C(CCO)C2)cc1 (centres undefined),15,-4,-35,7,-14,0
Cn1nc(C(=O)Nc2cccnc2)c2ccccc2c1=O,-6,-3,1,-4,0,1
CCOC(=O)C1=NOC2(C1)C(=O)Nc1ccc(OC)cc12 (centres undefined),0,2,6,-4,2,1
COc1cccc(CN(C)C(=O)c2cc(COc3ccc4ncccc4c3)on2)c1,34*,-35,-20,40*,4,24
C/C(CC(=O)Nc1ccccc1F)=N\NC(=O)Cc1ccc(Cl)cc1,5,-2,-7,1,-2,0
O=C1CCCCC1C(O)(C(=O)c1ccccc1)c1ccccc1 (centres undefined),6,-2,-1,11,-2,-3
Cc1ccc(-c2c[n+](CC(=O)N3c4ccccc4Sc4ccccc43)c3n2CCC3)cc1,99*,-21,-17,100*,-8,0
SMILES,CHRM4 antagonist,CHRM5 PAM,CHRM4 PAM,M5 antag,CHRM5 agonist,M4 ag
CCCCNc1c(-c2ccc(SC(C)CC)c(OC)c2)nc2ccc(Cl)cn12 (centres undefined),35*,-21,-12,12,-5,2
O=c1oc2c3c4c(cc2c(C(F)(F)F)c1CCN1CCOCC1)CCCN4CCC3,29*,-6,-10,10,10,25
Cc1cc([N+](=O)[O-])ccc1NCc1ccccc1,16,-21,-15,12,-7,11
COc1ccc(N2CCN(CC(=O)NC(C)c3ccccc3)CC2)cc1 (centres undefined),-3,8,2,4,-1,0
CCOc1ccc(/C=C/[N+](=O)[O-])c2ccccc12,40*,-15,-16,86*,54*,2
c1ccc2c(c1)nnn2CNc1nccs1,-8,3,22*,-6,-1,1
CCOc1ccc(NS(=O)(=O)c2ccc(C(=O)N3CC(C)OC(C)C3)cc2)cc1 (centres undefined),3,-17,-6,5,57*,66*
Cc1cc(C)c(C#N)c(SCC(=O)N(CCC#N)c2ccc3c(c2)OCCO3)n1,1,-1,-2,3,-2,0
CCN1CCN(c2ccc(NC(=O)c3ccc(OC)c(S(=O)(=O)N4CCCC4)c3)cc2)CC1,13,-19,-1,22,-10,0
CC(C)(C)C(=O)OCc1nc(-c2ccc(C(F)(F)F)cc2)cs1,-4,19*,14,-15,5,0
O=C(CCNS(=O)(=O)c1cccs1)NC1CCN(Cc2ccccc2)CC1,1,-7,0,3,-6,0
Cc1ccc2c(c1)C(=O)N1[C@H]3c4cc(Cl)ccc4OC[C@@H]3[C@H](c3ccccc3)[C@]1(C)C(=O)N2,4,-3,-5,-6,4,0
COc1cccc(-c2nc(C#N)c(N3CCN(C(=O)c4ccco4)CC3)o2)c1,3,5,22*,-8,-3,1
COc1ccc(N2CCN(C(=O)COC(=O)/C=C/c3ccc(C(F)(F)F)cc3)CC2)cc1,-2,8,0,-12,-1,1
CCN(CC)S(=O)(=O)c1ccc(N2CCOCC2)c(NC(=O)c2cccc3ccccc23)c1,30*,-13,-24,14,2,14
Oc1ccccc1Oc1ncc(Br)c(Cl)n1,-1,4,5,-4,-8,-1
COC(=O)c1cccc(NC(=O)CCN2C(=O)C3CC=CCC3C2=O)c1 (centres undefined),4,10,4,-4,2,1

# Assay outcomes (PubChem)
